Results on six molecules are retold here after paper PMC11539713 (Malaria Journal, 2024).

Each structure is given as a SMILES string. Values after ≈ are worked out from the molar mass of the structure shown. Values joined by “and” are separate entries in the source; they are usually repeats but may differ in a detail not shown here. Equal entries are not always repeated. Where two headings read alike, the source gives them in different places.

For data set [1], the system named is CYP enzymes. The experiment in a line: Enzyme phenotyping with. It is filed as in vitro ADME, human. The note with it: for Effect of inhibitor on formation of ART-M in HLMs: ART 1 μM, HLMs 1 mg/mL, 1 mM 1-ABT, 1 μM ketoconazole.
The format of data set [2] is in vivo, human. The note with it: for fAUC0-t: area under the free plasma concentration–time curve; for fCmax: maximum free plasma concentration. The method in brief: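 Subjects were six healthy non-smoking men, 20–26 y, BMI 20–25 kg/m2. Each received oral test compound 125 mg plus piperaquine 750 mg per dose over two days. Venous blood was drawn 0–48 h, and plasma was stored at −80 °C. Samples were prepared by acetonitrile precipitation with deuterated internal standard and analysed by LC-HRMS. Non-compartmental analysis used observed Cmax/Tmax, AUC0-t by linear trapezoidal rule, and CL/F = dose/AUC0-t.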

The conditions of data set [3]: cited from earlier work.
For data set [4], the system named is PfDd2. The experiment in a line: In vitro drug susceptibility, SYBR Green I fluorometric method, PfDd2. The class given is cell-based. The note with it: Plasmodium falciparum. The method in brief: (§1)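 Synchronous ring-stage P. falciparum culture at final 0.5% parasitaemia and 2% haematocrit, exposed to test compound. Chloroquine served as positive control and 0.1% DMSO as negative control. Growth was read by SYBR Green I fluorescence. MIC50/MIC90 came from nonlinear regression of log-transformed concentrations, averaged over two independent experiments each run in duplicate.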

Data set [5] in a line: Plasma protein binding by ultrafiltration. It is filed as in vitro ADME. The note with it: human, pooled human plasma.
The subject of data set [6] is Pf3D7. The experiment in a line: In vitro drug susceptibility, SYBR Green I fluorometric method, Pf3D7. The note with it: Plasmodium falciparum. The class given is cell-based. The method in brief: as §1
For data set [7], the system named is Pf3D7. The note with it: cited from earlier work.
For data set [8], the system named is PfDd2. The note with it: cited from earlier work.
A short description of data set [9]: Enzyme kinetics of ART metabolism in human liver microsomes. The class given is in vitro ADME. The note with it: HLMs 0.5 mg/mL; for microsomal CLint: CLint,H, Vmax/Km, 15 min.
For data set [10] the following is noted: cited from earlier work. The source holds these as a separate data set.
The subject of data set [11] is CYP3A. The note with it: read-out: Inhibition constant Ki of CYP3A; cited from earlier work.
[12] abbreviates: read-out: Antiplasmodial activity (literature data).

Regarding `Nn1nnc2ccccc21` [1-ABT], the “Effect of inhibitor on formation of ART-M in HLMs” value in data set [1] is on record as “completely inhibited”. In addition, the “Effect of inhibitor on formation of trace metabolite isomer M1” value in data set [1] (ART in HLMs) was “inhibited completely”.

For `C[C@@H]1CC[C@H]2[C@@H](C)C(=O)O[C@@H]3O[C@@]4(C)CC[C@@H]1[C@]32OO4` [ART, Artemisinin], the fAUC0-t came to 155.6 ± 27.6 nmol/L⋅h in data set [2] (Day-1) and 113.0 ± 20.1 nmol/L⋅h in data set [2] (Day-2). Moreover, the fCmax in data set [2] (Day-1) is 51.8 nM and 51.8 ± 18.0 nM; in data set [2] (Day-2), 43.1 ± 10.5 nM. Also, in [2] (male, human, plasma, oral, CL/F, Day-1, dose/AUC0-t), the CL/F is 183 mL/min/kg. Also, the Tmax in [2] (male, human, plasma, oral, Tmax, Day-1) was determined as 1 h. The same molecule had a half-life in data set [2] (male, human, plasma, oral, t1/2, Day-1) of 1.7 h. This molecule also registered a Cmax in [2] (male, human, plasma, po, Cmax, after the first oral dose, plasma) of 207 nM. The Bioavailability in [3] is ~ 30%. Further, the “Elimination half-life t1/2” value in [3] is ~ 2 h. Besides, the MIC50 in data set [4] stood at 0.0204 µM (≈ 5.76 ng/mL); in data set [6], 0.0101 µM (≈ 2.85 ng/mL). The MIC90 in data set [4] was determined as 0.0384 ± 0.0009 µM (≈ 10.8 ng/mL); in data set [6] it was 0.0139 ± 0.0005 µM (≈ 3.92 ng/mL). Further, the fraction unbound at 0.6 μM in data set [5] was 0.251. Further, the IC50 in [7] (setting [12]) and in [8] (setting [12]) was 10 to 30 nM in each case. Moreover, the microsomal CLint in data set [9] (formation of ART-M) was found to be 27.6 µL/min/mg; in [9] (substrate depletion), 30.3 µL/min/mg. The Km at 15 min in [9] (Km, substrate depletion) is 23.8 µM.

Consider `CCN(CC)CCCC(C)Nc1ccnc2cc(Cl)ccc12` (stereo not shown) [CQ, Chloroquine diphosphate], for which the MIC50 in [4] is 0.0938 µM; in data set [6], 0.0106 µM. This molecule registered an MIC90 in data set [6] of 0.0163 ± 0.0031 µM. The “MIC50 (reported data)” value in data set [7] is 0.005 to 0.04 µM; in data set [8] it was 0.062 to 0.1354 µM.

As to `C[C@H]1[C@@H](O)O[C@@H]2O[C@@]3(C)CC[C@H]4[C@H](C)CC[C@@H]1[C@@]24OO3` [dihydroartemisinin], the MIC50 in data set [8] is on record as ~ 1.0 nM.

For `CC(=O)N1CCN(c2ccc(OCC3COC(Cn4ccnc4)(c4ccc(Cl)cc4Cl)O3)cc2)CC1` (stereo not shown) [ketoconazole], the “Effect of inhibitor on formation of ART-M in HLMs” value in data set [1] was “completely inhibited”.

On to `Clc1ccc2c(N3CCN(CCCN4CCN(c5ccnc6cc(Cl)ccc56)CC4)CC3)ccnc2c1` [piperaquine], for which, in [10], the Plasma protein binding is 97.4%. Besides, the Ki in data set [11] is 680 nM.
